Laboratory results reported in ChEMBL document CHEMBL3627646, “Synthesis and biological activity of amino acid derivatives of avarone and its model compound” (Bioorg Med Chem, 2015).
Converted amounts (≈) assume the structure as drawn.

What was measured:
[1] = system: HeLa; assay: Cytotoxicity against human HeLa cells assessed as cell survival after 72 hrs by MTT assay; type: functional, cell-based
How it was run: (§1)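 Cells seeded (HeLa 2000, MDA-MB-453 3000, others 5000 per well), treated 24 h later (K562 after 2 h). Five double-diluted final concentrations, 200–12.5 μM, from 10 mM DMSO stocks, in RPMI-1640 with 10% FBS, pH 7.2, 72 h. MTT 4 h at 37 °C, SDS added, A570 read next day. Survival relative to medium control; IC50 from survival curves; triplicate; cisplatin positive control.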

[2] = system: A549; assay: Cytotoxicity against human A549 cells assessed as cell survival after 72 hrs by MTT assay; type: functional, cell-based; details: A549, 72 h; how it was run: as §1
[3] = Cytotoxicity against human Fem-X cells assessed as cell survival after 72 hrs by MTT assay; type: functional, cell-based; how it was run: as §1
[4] = system: K562; assay: Cytotoxicity against human K562 cells assessed as cell survival after 72 hrs by MTT assay; type: functional, cell-based; details: K562, 72 h; how it was run: as §1
[5] = system: MDA-MB-453; assay: Cytotoxicity against human MDA-MB-453 cells assessed as cell survival after 72 hrs by MTT assay; type: functional, cell-based; details: MDA-MB-453, 72 h; how it was run: as §1
[6] = system: MRC5; assay: Cytotoxicity against human MRC5 cells assessed as cell survival after 72 hrs by MTT assay; type: cell-based; details: MRC5, 72 h; how it was run: as §1
[7] = system: Staphylococcus aureus; assay: Antibacterial activity against Staphylococcus aureus ATCC 6538 after 24 hrs by microbroth double dilution method; type: functional; details: ATCC 6538, 24 h
How it was run: (§2)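 Microbroth double dilution in Mueller Hinton broth; compound stock 10 mg/mL in DMSO serially halved across rows. Wells inoculated with 10 μL culture at 10^6 cells/mL, incubated 37 °C for 24 h. Amikacin row as positive control, DMSO row as negative control. MIC taken as lowest concentration inhibiting bacterial growth.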

[8] = system: Kocuria rhizophila; assay: Antibacterial activity against Kocuria rhizophila ATCC 9341 after 24 hrs by microbroth double dilution method; type: functional; details: ATCC 9341, 24 h; how it was run: as §2
[9] = system: Bacillus subtilis; assay: Antibacterial activity against Bacillus subtilis ATCC 6633 after 24 hrs by microbroth double dilution method; type: functional; details: ATCC 6633, 24 h; how it was run: as §2
[10] = system: Micrococcus luteus; assay: Antibacterial activity against Micrococcus luteus ATCC 4698 after 24 hrs by microbroth double dilution method; type: functional; details: ATCC 4698, 24 h; how it was run: as §2
[11] = system: Micrococcus flavus; assay: Antibacterial activity against Micrococcus flavus ATCC 10240 after 24 hrs by microbroth double dilution method; type: functional; details: ATCC 10240, 24 h; how it was run: as §2
[12] = system: Clostridium sporogenes; assay: Antibacterial activity against Clostridium sporogenes ATCC 19404 after 24 hrs by microbroth double dilution method; type: functional; details: ATCC 19404, 24 h; how it was run: as §2
[13] = system: Escherichia coli; assay: Antibacterial activity against Escherichia coli ATCC 25922 after 24 hrs by microbroth double dilution method; type: functional; details: ATCC 25922, 24 h; how it was run: as §2
[14] = system: Proteus hauseri; assay: Antibacterial activity against Proteus hauseri ATCC 13315 after 24 hrs by microbroth double dilution method; type: functional; details: ATCC 13315, 24 h; how it was run: as §2
[15] = system: Salmonella enterica; assay: Antibacterial activity against Salmonella enterica ATCC 13076 after 24 hrs by microbroth double dilution method; type: functional; details: ATCC 13076, 24 h; how it was run: as §2
[16] = system: Pseudomonas aeruginosa; assay: Antibacterial activity against Pseudomonas aeruginosa ATCC 9027 after 24 hrs by microbroth double dilution method; type: functional; details: ATCC 9027, 24 h; how it was run: as §2
[17] = system: Candida albicans; assay: Antifungal activity against Candida albicans ATCC 10231 after 24 hrs by microbroth double dilution method; type: functional; details: ATCC 10231, 24 h
[18] = system: Saccharomyces cerevisiae; assay: Antifungal activity against Saccharomyces cerevisiae ATCC 9763 after 24 hrs by microbroth double dilution method; type: functional; details: ATCC 9763, 24 h
[19] = system: Aspergillus brasiliensis; assay: Antifungal activity against Aspergillus brasiliensis ATCC 16404 after 24 hrs by microbroth double dilution method; type: functional; details: ATCC 16404, 24 h
[20] = system: Artemia salina; assay: Cytotoxicity in Brine shrimp assessed as nauplii mortality after 24 hrs; type: organism-based; details: in vivo
How it was run: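 Artemia salina eggs hatched in aerated tap water with dried yeast at 18–20 °C under illumination for 48 h, and freshly hatched nauplii were used. Compounds in DMSO (0.01–1 mg) were added to 950 µL artificial seawater containing 10–20 nauplii, with 5% final DMSO. After 24 h under illumination at room temperature, dead and surviving nauplii were counted and statistically analysed.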

Question: With `CC(C)(C)C1=CC(=O)C=CC1=O` as the compound, how does the IC50 [1] read?
Answer: The IC50 was 44.1 µM.

Question: What about the IC50 [2] of the same compound?
Answer: Its IC50 is 47 µM.

Question: What about the IC50 [3] of the same compound?
Answer: The IC50 was 41.6 µM.

Question: And the IC50 [4]?
Answer: Its IC50 is 15.5 µM.

Question: What about the IC50 [5] of the same compound?
Answer: The IC50 was 56.8 µM.

Question: What about the IC50 [6] of the same compound?
Answer: The IC50 was over 200 µM.

Question: What about the MIC [7] of the same compound?
Answer: The MIC was 238 µM (≈ 39 µg/mL).

Question: And the MIC [8]?
Answer: The MIC was 475 µM (≈ 78 µg/mL).

Question: And the MIC [9]?
Answer: The MIC was 238 µM (≈ 39 µg/mL).

Question: And the MIC [10]?
Answer: Its MIC is 238 µM (≈ 39 µg/mL).

Question: And the MIC [11]?
Answer: The MIC was 475 µM (≈ 78 µg/mL).

Question: What about the MIC [12] of the same compound?
Answer: The MIC was 475 µM (≈ 78 µg/mL).

Question: And the MIC [13]?
Answer: Its MIC is 238 µM (≈ 39 µg/mL).

Question: What about the MIC [14] of the same compound?
Answer: Its MIC is 475 µM (≈ 78 µg/mL).

Question: And the MIC [15]?
Answer: Its MIC is 475 µM (≈ 78 µg/mL).

Question: What about the MIC [16] of the same compound?
Answer: Its MIC is 475 µM (≈ 78 µg/mL).

Question: And the MIC [17]?
Answer: The MIC was 122 µM (≈ 20 µg/mL).

Question: And the MIC [18]?
Answer: Its MIC is 238 µM (≈ 39 µg/mL).

Question: And the MIC [19]?
Answer: Its MIC is 122 µM (≈ 20 µg/mL).

Question: And the LC50 [20]?
Answer: The LC50 was 27.4 ppm.

Question: Which results are given for `CC1=CCC[C@H]2[C@](C)(CC3=CC(=O)C=C(NCC(=O)O)C3=O)[C@@H](C)CC[C@]12C`?
Answer: IC50 [1]: 19.9 µM; IC50 [2]: 46.7 µM; IC50 [3]: 17.8 µM; IC50 [4]: 15.6 µM; IC50 [5]: 5.84 µM; IC50 [6]: 183 µM; MIC [7]: 101 µM (≈ 39 µg/mL); MIC [8]: 811 µM (≈ 313 µg/mL); MIC [9]: 407 µM (≈ 157 µg/mL); MIC [10]: 101 µM (≈ 39 µg/mL); MIC [11]: 407 µM (≈ 157 µg/mL); MIC [12]: 407 µM (≈ 157 µg/mL); MIC [13]: 101 µM (≈ 39 µg/mL); MIC [14]: 811 µM (≈ 313 µg/mL); MIC [15]: 407 µM (≈ 157 µg/mL); MIC [16]: 407 µM (≈ 157 µg/mL); MIC [17]: 12.6 µM (≈ 4.86 µg/mL); MIC [18]: 100 µM (≈ 38.7 µg/mL); MIC [19]: 404 µM (≈ 156 µg/mL); LC50 [20]: 487.1 ppm

Question: Which IC50 [1] does the source give for `CC1=CCC[C@H]2[C@](C)(CC3=CC(=O)C=C(N[C@@H](C)C(=O)O)C3=O)[C@@H](C)CC[C@]12C` here?
Answer: The IC50 was 11.7 µM.

Question: What about the IC50 [2] of the same compound?
Answer: The IC50 was 54.3 µM.

Question: What about the IC50 [3] of the same compound?
Answer: The IC50 was 10.3 µM.

Question: What about the IC50 [4] of the same compound?
Answer: Its IC50 is 15.8 µM.

Question: What about the IC50 [5] of the same compound?
Answer: Its IC50 is 14.7 µM.

Question: And the IC50 [6]?
Answer: Its IC50 is 157 µM.

Question: What about the MIC [7] of the same compound?
Answer: Its MIC is 49.1 µM (≈ 19.6 µg/mL).

Question: And the MIC [8]?
Answer: The MIC was 1570 µM (≈ 626 µg/mL).

Question: And the MIC [9]?
Answer: The MIC was 195 µM (≈ 78.1 µg/mL).

Question: And the MIC [10]?
Answer: Its MIC is 97.7 µM (≈ 39.1 µg/mL).

Question: What about the MIC [11] of the same compound?
Answer: Its MIC is 195 µM (≈ 78.1 µg/mL).

Question: What about the MIC [12] of the same compound?
Answer: Its MIC is 195 µM (≈ 77.9 µg/mL).

Question: And the MIC [13]?
Answer: The MIC was 49.1 µM (≈ 19.6 µg/mL).

Question: And the MIC [14]?
Answer: Its MIC is 393 µM (≈ 157 µg/mL).

Question: And the MIC [15]?
Answer: The MIC was 195 µM (≈ 78.1 µg/mL).

Question: And the MIC [16]?
Answer: The MIC was 195 µM (≈ 78.1 µg/mL).

Question: And the MIC [17]?
Answer: The MIC was 6.13 µM (≈ 2.45 µg/mL).

Question: What about the MIC [18] of the same compound?
Answer: Its MIC is 195 µM (≈ 77.9 µg/mL).

Question: And the MIC [19]?
Answer: Its MIC is 1560 µM (≈ 624 µg/mL).

Question: And the LC50 [20]?
Answer: Its LC50 is 129.4 ppm.
